In article PMC11408689 (Nature Communications, 2024):
Changes are numbered by the printed parent chain. Several values for one entry are separate records, joined by “and”; a condition that tells them apart may be missing. Identical values can stand only once. Entries after “also recorded” stand apart in the source; their conditions may differ. Starred links: 1 amine or outer side, 2 acyl side, 3 side chain; linkers in the order of their positions; H or OH if unused. Positions of bridges follow the written chain, without caps; N, C: chain ends. Non-standard residues stand in square brackets, D forms with d. Ala(13C3,15N) = 13C3,15N-labelled alanine, [13CH3][13C@H]([15NH][*:1])[13C](=O)[*:2]

Experiments:
nucleus-localized ATF6 = test: UPR marker nucleus-localized ATF6 in TH-positive neurons after MPP+ injury; format: cell-based, rat
In short: (§1)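 Rat primary mesencephalic neurons were pretreated with test compound (PBS stock diluted in medium) from 4 h before injury. They were then exposed on DIV6 to 4 µM MPP+ for 48 h, six wells per condition. Fixed cells were double-stained for TH plus phospho-IRE1α, ATF4 or ATF6, with Hoechst nuclear counterstain. Twenty 10x images per well were analysed automatically for TH/phospho-IRE1α overlap or stained nuclei in TH+ cells. Results are % vs control; one-way ANOVA with Dunnett's test.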

phosphorylated IRE1α = test: UPR marker phospho-IRE1α in TH-positive neurons after MPP+ injury; format: cell-based, rat; conditions: for UPR modulating effect on IRE1α pathway: compared to wild-type C-CDNF
In short: as §1

nucleus-localized ATF4 = test: UPR marker nucleus-localized ATF4 in TH-positive neurons after MPP+ injury; format: cell-based, rat; conditions: for UPR modulating effect on PERK/ATF4 pathway: compared to wild-type C-CDNF
In short: as §1

GRP78-NBD [1] = target: T1, GRP78-NBD (Homo sapiens, UniProt P11021); test: SEC-SAXS of GRP78-NBD and its complexes with CDNF or C-CDNF; format: binding
T1 sequence (P11021 26-382): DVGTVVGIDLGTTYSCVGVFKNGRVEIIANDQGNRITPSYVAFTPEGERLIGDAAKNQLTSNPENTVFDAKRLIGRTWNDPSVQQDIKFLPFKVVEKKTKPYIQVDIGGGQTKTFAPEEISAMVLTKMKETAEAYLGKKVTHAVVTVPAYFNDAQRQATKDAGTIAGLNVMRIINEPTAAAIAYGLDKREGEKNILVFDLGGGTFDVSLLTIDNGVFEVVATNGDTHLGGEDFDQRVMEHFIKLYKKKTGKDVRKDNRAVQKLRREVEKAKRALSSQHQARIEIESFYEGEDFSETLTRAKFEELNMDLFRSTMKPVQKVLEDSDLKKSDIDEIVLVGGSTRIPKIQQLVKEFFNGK
In short: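 Recombinant human proteins expressed in E. coli: CDNF in T7 Shuffle Express (to keep disulfides), GRP78-NBD in BL21 Star (DE3). In-line SEC-SAXS used 10 μl at ~10 mg/ml on Superdex 200 Increase at 0.35 ml/min and 20 °C, in PBS pH 7.2 with 1.5% glycerol. Data were collected at EMBL P12 (Pilatus 6M) in a 1 mm quartz capillary.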

[2] = tested on: TH-positive dopamine neurons (rat primary mesencephalic neurons); format: cell-based; conditions: for neuroprotective activity: any of the tested concentrations
In short: (§2)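 Rat primary mesencephalic neurons were used. On DIV6, medium (Neurobasal, B27, BDNF, GDNF) was replaced with medium containing 4 µM MPP+ for 48 h. Test compound, from PBS stocks diluted in medium, was added 4 h before MPP+. Six wells per condition; fixed, then immunostained for TH and α-synuclein. Twenty 10x images per well, automated count of TH+ neurons and TH/aSyn overlap area. Reported as % of untreated control; one-way ANOVA with Dunnett's test.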

GRP78-NBD [3] = target: T1, GRP78-NBD; test: Spectral shift binding assay; conditions: ligand up to 100 μM; 25 °C
In short: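 Tag-free GRP78-NBD (His-tagged, expressed in E. coli BL21 Star (DE3), cobalt-affinity purified, TEV-cleaved, SEC-polished) labelled with NT-650-NHS, held at 10 nM. Ligand serial dilutions were made in PBS pH 7.2 with 0.05% Tween 20, giving 100 μM to 3.05 nM final. Read on Monolith X at 25 °C, 100% LED, as the 670/650 nm ratio. Amplitude is the unbound-to-bound plateau difference.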

[4] = tested on: α-synuclein (aSyn) aggregates in dopamine neurons; test: α-synuclein; format: cell-based, rat
In short: as §2

GRP78-NBD [5] = target: T1, GRP78-NBD; test: 2D 1H-13C HSQC NMR titration of 13C/15N-Ala labeled C-CDNF with GRP78-NBD; format: binding; conditions: GRP78-NBD 0-65 µM
GRP78-NBD [6] = conditions: crystal structure; cited from earlier work
[7] = MPP+ injury, 4 µM, 48 h, p < 0.0001 vs control
[8] = SEC-SAXS, PBS pH 7.2, 1.5% glycerol, 20 °C

## C[n+]1ccc(-c2ccccc2)cc1 [MPP^+, 1-methyl-4-phenyl-pyrididium, reference compound]
nucleus-localized ATF6; [7]
  increase of nucleus-localized ATF6 from control cells: 79.5 ± 6.2
Phosphorylated IRE1α; [7]
  increase of S724 phosphorylated IRE1α from control cells: 81.0 ± 5.0%
nucleus-localized ATF4; [7]
  increase of nucleus-localized ATF4 from control cells: 42.1 ± 6.1

## CDNF: Cerebral dopamine neurotrophic factor, CDNFWT (aa 25-187), expressed in E. coli
GRP78-NBD [1]; shift of SEC-SAXS elution peak to earlier elution, excess ligand
  complex formation with GRP78-NBD: formed a complex with GRP78-NBD

## GRP78-NBD: nucleotide-binding domain of GRP78 (aa 26-382), expressed in E. coli
GRP78-NBD [1]; [8]
  Dmax (PDDF/P(r) analysis): 6.5 nm and 6.5 ± 0.2 nm
  Rg (Guinier Analysis): 2.2 nm and 2.2 ± 0.1 nm
GRP78-NBD [1]; from SEC-SAXS data
  Envelope volume (ab initio modeling, Dammif): 83 nm^3

B1: C-CDNF-MT1 (protein)
peptide: KYEKTLDLASVDLRKMRVAELKQILHSWGEECRACAAATDYVNLIQELAPKYAATHPKTEL
modifications: disulfide 32-35
[2]; MPP+ 48 h
  neuroprotective activity: did not show any neuroprotective activity
[2]; maximal effect over tested concentrations (5-500 nM), p = 0.9771
  maximal increase of dopamine neuron survival from MPP+ model effect: 13.6 ± 6.7%
GRP78-NBD [3]
  binding to GRP78-NBD (spectral shift), in words: do not bind to GRP78-NBD
[4]; maximal effect over tested concentrations (5-500 nM), p = 0.4382
  maximal reduction of aSyn aggregation from MPP+ model effect: 21.2 ± 5.9%
Phosphorylated IRE1α
  UPR modulating effect on IRE1α pathway: nearly completely lost the UPR modulating effect
nucleus-localized ATF4
  UPR modulating effect on PERK/ATF4 pathway: nearly completely lost the UPR modulating effect

B2: C-CDNF-MT2: C-CDNF mutant E156/157/163A (peptide)
peptide: B1 peptide with E30A, E31A, A38K
modifications: disulfide 32-35
[2]; MPP+ 48 h
  neuroprotective activity: did not show any neuroprotective activity
GRP78-NBD [3]
  binding to GRP78-NBD (spectral shift), in words: do not bind to GRP78-NBD
[4]; all three tested concentrations, compared to wild-type C-CDNF
  activity in neuroprotection or aSyn aggregation: very low activity in neuroprotection or aSyn aggregation
Phosphorylated IRE1α
  UPR modulating effect on IRE1α pathway: nearly completely lost the UPR modulating effect
nucleus-localized ATF4
  UPR modulating effect on PERK/ATF4 pathway: nearly completely lost the UPR modulating effect

B3: C-CDNF-MT3 (protein)
chain: B1 peptide with R33A, A37E
modifications: disulfide 32-35
nucleus-localized ATF6; 5-500 nM
  ATF6 pathway modulating activity: dose-dependent effect
[2]; 500 nM, MPP+ 48 h, p = 0.0878
  increase of dopamine neuron survival from MPP+ model effect: 40.3 ± 8.4%
[2]; MPP+ 48 h
  neuroprotective activity: reduced potency in the neuroprotection assay
GRP78-NBD [3]
  binding to GRP78-NBD (spectral shift), in words: impaired binding to GRP78-NBD; also recorded: weak binding to GRP78-NBD
[4]; 500 nM, MPP+ 48 h, p = 0.0073
  reduction in aSyn aggregation, change from MPP+ model effect: −42.1 ± 7.7%
Phosphorylated IRE1α; 500 nM, p = 0.0003
  decrease in phospho-IRE1α: 67.2 ± 6.0%
Phosphorylated IRE1α; 5 and 50 nM
  UPR modulating activity: loss of UPR modulating activity
nucleus-localized ATF4; 500 nM, p = 0.0498
  decrease in nuclear ATF4: 55.3 ± 8.2%

B4: ^13C/^15N-Ala-labeled C-CDNF: C-CDNF with labeled alanine residues A135, A145, A162, A175, A179, A180 (peptide)
peptide: KYEKTLDL[Ala(13C3,15N)]SVDLRKMRV[Ala(13C3,15N)]ELKQILHSWGEECRAC[Ala(13C3,15N)]EKTDYVNLIQEL[Ala(13C3,15N)]PKY[Ala(13C3,15N)][Ala(13C3,15N)]THPKTEL
modifications: disulfide 32-35
GRP78-NBD [5]
  effect of GRP78-NBD titration on Ala methyl groups: The three well-resolved methyl groups of A145, A162 and A175 are clearly affected; also recorded: A179 and A180 do not display any clear effects

B5: MANF: mesencephalic astrocyte-derived neurotrophic factor (protein, UniProt P55145 25-182, looked up)
Mesencephalic …: LRPGDCEVCISYLGRFYQDLKDRDVTFSPATIENELIKFCREARGKENRLCYYIGATDDAATKIINEVSKPLAHHIPVEKICEKLKKKDSQICELKYDKQIDLSTVDLKKLRVKELKKILDDWGETCKGCAEKSDYIRKINELMPKYAPKAASARTDL
GRP78-NBD [6]
  binding to GRP78 nucleotide-binding domain: binds to the regulatory, nucleotide-binding domain of GRP78 via its C-terminal domain
